Experimental data: ChEMBL document CHEMBL3352788, “Characterization of selective exosite-binding inhibitors of matrix metalloproteinase 13 that prevent articular cartilage degradation in vitro” (J Med Chem, 2014)

What was measured:
Collagenase 3 [1] = molecular target: T1, Collagenase 3 (Homo sapiens, UniProt P45452); assay: Competitive inhibition of full-length recombinant human MMP-13 assessed as fTHP-15 substrate hydrolysis by Lineweaver-Burke plot analysis
Method in brief: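 Pro-MMP-13 activated with 1 mM APMA for 2 h at 37 °C. Enzyme at 4 nM was incubated with fTHP-15 at 2–25 μM and varying inhibitor in Tris pH 7.5/NaCl/CaCl2/Brij-35 buffer at room temperature. Fluorescence was read at ex 324/em 393 nm, and rates were taken from the linear portion. Mechanism was assigned by a mixed-model nonlinear fit (α parameter) and confirmed by Lineweaver–Burke plots.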

Collagenase 3 [2] = molecular target: T1, Collagenase 3; settings: 50 uM
Cytochrome P450 3A4 [3] = molecular target: T2, Cytochrome P450 3A4 (Homo sapiens, UniProt P08684); assay: Inhibition of CYP3A4 (unknown origin) using testosterone substrate; format: ADME
T2 sequence (P08684 whole entry): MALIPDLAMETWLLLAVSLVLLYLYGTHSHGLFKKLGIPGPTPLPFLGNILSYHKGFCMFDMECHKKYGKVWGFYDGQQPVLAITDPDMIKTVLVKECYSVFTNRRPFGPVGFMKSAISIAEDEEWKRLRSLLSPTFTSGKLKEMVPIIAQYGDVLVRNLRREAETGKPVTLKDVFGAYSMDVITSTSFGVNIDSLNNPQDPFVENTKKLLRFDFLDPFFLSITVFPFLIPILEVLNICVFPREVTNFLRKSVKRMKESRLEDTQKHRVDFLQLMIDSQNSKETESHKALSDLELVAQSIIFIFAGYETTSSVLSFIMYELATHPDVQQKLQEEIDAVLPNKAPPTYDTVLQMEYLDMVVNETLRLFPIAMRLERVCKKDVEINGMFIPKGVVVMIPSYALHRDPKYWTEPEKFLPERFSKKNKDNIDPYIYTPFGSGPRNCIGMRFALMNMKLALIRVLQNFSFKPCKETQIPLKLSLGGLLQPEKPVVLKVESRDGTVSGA
Method in brief: (§1)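 Reactions stopped with acetonitrile/0.1% formic acid plus labelled internal standard. Metabolite measured by LC-MS area ratio. IC50 by linear interpolation.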

Collagenase 3 [4] = molecular target: T1, Collagenase 3; assay: Inhibition of full-length recombinant human MMP-13 assessed as bovine type-2 collagen hydrolysis after 22 hrs by fluorescence assay
Cytochrome P450 2C8 = molecular target: T3, Cytochrome P450 2C8 (Homo sapiens, UniProt P10632); assay: Inhibition of CYP2C8 (unknown origin) using amodiaquine substrate; format: ADME
T3 sequence (P10632 whole entry): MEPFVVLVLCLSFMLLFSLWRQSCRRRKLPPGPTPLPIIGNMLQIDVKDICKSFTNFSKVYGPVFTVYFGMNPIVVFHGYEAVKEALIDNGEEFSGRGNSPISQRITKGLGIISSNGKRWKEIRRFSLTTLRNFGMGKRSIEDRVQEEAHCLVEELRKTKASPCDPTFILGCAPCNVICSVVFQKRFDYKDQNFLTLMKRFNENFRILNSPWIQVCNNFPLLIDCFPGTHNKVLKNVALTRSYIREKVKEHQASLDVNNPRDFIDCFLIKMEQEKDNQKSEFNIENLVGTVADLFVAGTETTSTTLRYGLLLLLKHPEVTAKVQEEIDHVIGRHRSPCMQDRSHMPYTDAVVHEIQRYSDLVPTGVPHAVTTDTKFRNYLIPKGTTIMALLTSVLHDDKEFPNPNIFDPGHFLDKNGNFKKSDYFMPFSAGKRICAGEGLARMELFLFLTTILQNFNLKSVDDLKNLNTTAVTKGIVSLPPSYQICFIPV
Method in brief: (§2)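 Human liver microsomes with probe substrate and an NADPH-regenerating system in 0.1 M potassium phosphate pH 7.4 at 37 °C, run in duplicate. Inhibitor at 0–20 μM (0–2.5 μM for one compound), eight concentrations. Reactions were stopped with acetonitrile/formic acid containing isotope-labelled internal standard, and metabolite area ratios were compared with and without inhibitor. IC50 was taken by linear interpolation between bracketing concentrations.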

Cytochrome P450 1A2 = molecular target: T4, Cytochrome P450 1A2 (Homo sapiens, UniProt P05177); assay: Inhibition of CYP1A2 (unknown origin) using tacrin substrate; format: ADME; method in brief: as §2
T4 sequence (P05177 whole entry): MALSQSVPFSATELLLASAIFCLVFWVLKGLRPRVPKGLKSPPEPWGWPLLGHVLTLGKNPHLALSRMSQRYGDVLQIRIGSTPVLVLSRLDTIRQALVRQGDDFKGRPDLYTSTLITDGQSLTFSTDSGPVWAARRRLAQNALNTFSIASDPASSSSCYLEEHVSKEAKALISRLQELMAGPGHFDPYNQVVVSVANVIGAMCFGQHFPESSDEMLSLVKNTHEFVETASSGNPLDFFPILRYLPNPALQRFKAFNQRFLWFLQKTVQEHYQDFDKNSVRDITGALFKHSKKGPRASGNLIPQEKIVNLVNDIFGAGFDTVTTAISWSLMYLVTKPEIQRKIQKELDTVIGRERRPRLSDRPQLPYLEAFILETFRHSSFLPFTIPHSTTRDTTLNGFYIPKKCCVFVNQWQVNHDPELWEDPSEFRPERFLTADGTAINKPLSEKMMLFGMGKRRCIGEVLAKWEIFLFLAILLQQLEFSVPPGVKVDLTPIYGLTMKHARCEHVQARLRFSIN

Collagenase 3 [5] = molecular target: T1, Collagenase 3; assay: Non-competitive inhibition of full-length recombinant human MMP-13 assessed as fTHP-15 substrate hydrolysis
Liver microsome [6] = assay: Half life in human liver microsomes by LC-MS/MS analysis; format: ADME
Method in brief: (§3)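 Compound at 1 μM with 1 mg/mL liver microsomes in 100 mM potassium phosphate pH 7.4 at 37 °C with shaking. Reaction started with 1 mM NADPH (final). Aliquots were taken at 0, 5, 10, 20, 40 and 60 min and quenched in acetonitrile. Parallel incubations without NADPH were run.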

Cytochrome P450 2C9 = Cytochrome P450 2C9 (Homo sapiens, UniProt P11712); assay: Inhibition of CYP2C9 (unknown origin) using diclofenac substrate; format: ADME; method in brief: as §2
Chain of Cytochrome P450 2C9 (P11712 whole entry): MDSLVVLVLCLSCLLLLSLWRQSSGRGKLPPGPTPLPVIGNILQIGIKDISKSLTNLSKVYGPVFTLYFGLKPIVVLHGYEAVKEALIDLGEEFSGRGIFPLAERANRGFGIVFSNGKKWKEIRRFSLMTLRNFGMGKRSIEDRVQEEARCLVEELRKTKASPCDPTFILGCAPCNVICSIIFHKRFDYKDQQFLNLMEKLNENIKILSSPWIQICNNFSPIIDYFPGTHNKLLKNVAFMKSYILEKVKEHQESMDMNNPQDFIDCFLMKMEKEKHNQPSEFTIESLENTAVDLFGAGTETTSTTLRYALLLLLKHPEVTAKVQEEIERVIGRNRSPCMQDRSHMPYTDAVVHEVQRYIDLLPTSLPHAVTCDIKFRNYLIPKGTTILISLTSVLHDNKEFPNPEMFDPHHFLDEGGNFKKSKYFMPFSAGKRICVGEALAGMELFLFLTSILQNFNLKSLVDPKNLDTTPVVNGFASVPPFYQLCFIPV

Cytochrome P450 2D6 = Cytochrome P450 2D6 (Homo sapiens, UniProt P10635); assay: Inhibition of CYP2D6 (unknown origin) using dextromethophan substrate; format: ADME; method in brief: as §2
Chain of Cytochrome P450 2D6 (P10635 whole entry): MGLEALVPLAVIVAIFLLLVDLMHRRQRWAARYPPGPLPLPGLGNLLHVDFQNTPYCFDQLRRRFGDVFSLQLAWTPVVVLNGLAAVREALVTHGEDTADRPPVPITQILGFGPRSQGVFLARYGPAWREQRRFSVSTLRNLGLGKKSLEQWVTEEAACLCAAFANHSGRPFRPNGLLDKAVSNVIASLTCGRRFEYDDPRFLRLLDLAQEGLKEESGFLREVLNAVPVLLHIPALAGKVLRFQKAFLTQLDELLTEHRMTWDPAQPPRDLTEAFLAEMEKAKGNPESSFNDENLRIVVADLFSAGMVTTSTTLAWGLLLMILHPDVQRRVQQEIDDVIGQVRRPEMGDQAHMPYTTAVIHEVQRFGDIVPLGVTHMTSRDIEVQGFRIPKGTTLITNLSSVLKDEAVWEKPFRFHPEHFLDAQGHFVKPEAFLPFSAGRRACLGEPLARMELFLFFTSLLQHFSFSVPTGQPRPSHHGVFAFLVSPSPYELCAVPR

Cytochrome P450 2C19 = Cytochrome P450 2C19 (Homo sapiens, UniProt P33261); assay: Inhibition of CYP2C19 (unknown origin) using (S)-mephentoin substrate; format: ADME; method in brief: as §2
Chain of Cytochrome P450 2C19 (P33261 whole entry): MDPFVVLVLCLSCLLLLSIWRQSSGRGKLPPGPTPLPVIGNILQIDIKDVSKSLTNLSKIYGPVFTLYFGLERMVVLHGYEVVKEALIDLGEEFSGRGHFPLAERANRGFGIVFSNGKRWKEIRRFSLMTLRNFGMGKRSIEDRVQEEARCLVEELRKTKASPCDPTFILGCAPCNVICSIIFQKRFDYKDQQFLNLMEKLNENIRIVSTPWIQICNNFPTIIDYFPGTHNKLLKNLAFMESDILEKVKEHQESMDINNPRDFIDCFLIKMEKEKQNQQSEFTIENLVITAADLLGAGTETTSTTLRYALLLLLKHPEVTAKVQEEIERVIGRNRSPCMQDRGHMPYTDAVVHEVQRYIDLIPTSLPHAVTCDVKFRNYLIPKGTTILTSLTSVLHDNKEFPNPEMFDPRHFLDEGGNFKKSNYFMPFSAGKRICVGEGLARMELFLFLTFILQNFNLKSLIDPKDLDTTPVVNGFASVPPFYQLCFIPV

Cytochrome P450 2B6 = molecular target: T5, Cytochrome P450 2B6 (Homo sapiens, UniProt P20813); assay: Inhibition of CYP2B6 (unknown origin) using bupropion substrate; format: ADME; method in brief: as §2
T5 sequence (P20813 whole entry): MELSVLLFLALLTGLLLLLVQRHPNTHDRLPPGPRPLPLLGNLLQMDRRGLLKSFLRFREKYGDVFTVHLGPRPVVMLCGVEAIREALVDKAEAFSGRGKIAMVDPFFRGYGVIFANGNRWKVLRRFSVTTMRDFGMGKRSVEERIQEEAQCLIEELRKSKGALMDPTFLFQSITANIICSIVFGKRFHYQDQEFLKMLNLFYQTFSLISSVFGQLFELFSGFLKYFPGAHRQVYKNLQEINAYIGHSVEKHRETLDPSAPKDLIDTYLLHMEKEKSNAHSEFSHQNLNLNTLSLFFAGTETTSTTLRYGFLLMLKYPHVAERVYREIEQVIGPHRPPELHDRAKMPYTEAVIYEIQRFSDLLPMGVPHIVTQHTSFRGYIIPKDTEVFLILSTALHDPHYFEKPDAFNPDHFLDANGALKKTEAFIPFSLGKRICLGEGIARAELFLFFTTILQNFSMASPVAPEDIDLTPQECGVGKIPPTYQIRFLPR

Cytochrome P450 3A4 [7] = molecular target: T2, Cytochrome P450 3A4; assay: Inhibition of CYP3A4 (unknown origin) using midazolam substrate; format: ADME; method in brief: as §1
Liver microsome [8] = assay: Half life in rat liver microsomes by LC-MS/MS analysis; format: ADME; method in brief: as §3
Liver = assay: Half life in mouse liver microsomes by LC-MS/MS analysis; format: ADME; method in brief: as §3

CC(=O)NO
Kb (Collagenase 3 [1]): 1200 µM

O=C(O)CN(CCN(CC(=O)O)CC(=O)O)CC(=O)O
inhibition (Collagenase 3 [2]): 70%

Cc1ccc(CSc2nc3c(c(=O)[nH]2)CCC3)cc1
IC50 (Cytochrome P450 3A4 [3]): > 20 µM | IC50 (Collagenase 3 [4]): 0.4 µM | IC50 (Cytochrome P450 2C8): > 20 µM | IC50 (Cytochrome P450 1A2): 3.7 µM | IC50 (Collagenase 3 [5]): 2.4 µM | t1/2 (Liver microsome [6]): 7.3 min | IC50 (Cytochrome P450 2C9): 8.8 µM | IC50 (Cytochrome P450 2D6): > 20 µM | IC50 (Cytochrome P450 2C19): 7.9 µM | IC50 (Cytochrome P450 2B6): > 20 µM | IC50 (Cytochrome P450 3A4 [7]): > 20 µM

CCN(CC)CCNC(=O)c1c(C)[nH]c(/C=C2\C(=O)Nc3ccc(F)cc32)c1C [SUNITINIB]
t1/2 (Liver microsome [8]): 26.5 min | t1/2 (Liver microsome [6]): 44.1 min | t1/2 (Liver): 12.3 min
